In series [1] the target is T1, Nuclear receptor subfamily 1 group I member 3 (Homo sapiens, UniProt Q14994).
T1 sequence (Q14994 whole entry): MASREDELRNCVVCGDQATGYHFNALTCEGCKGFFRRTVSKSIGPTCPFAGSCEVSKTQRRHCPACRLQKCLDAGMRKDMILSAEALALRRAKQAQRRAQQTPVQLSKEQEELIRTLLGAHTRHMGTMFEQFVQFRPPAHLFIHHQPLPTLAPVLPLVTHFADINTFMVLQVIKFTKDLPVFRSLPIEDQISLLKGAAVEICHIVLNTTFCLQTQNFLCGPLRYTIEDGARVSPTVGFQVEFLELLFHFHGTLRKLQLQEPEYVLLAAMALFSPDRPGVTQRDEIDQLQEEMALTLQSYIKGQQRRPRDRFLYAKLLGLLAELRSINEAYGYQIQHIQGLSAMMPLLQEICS
Description: Agonist activity at human constitutive androstane receptor expressed in HepG2 cells co-expressing CYP2B6 incubated for 23 hrs by One-Glo luciferase reporter gene assay. The class given is cell-based. The method, boiled down: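 HepG2-CYP2B6-hCAR stable reporter cells, 2,500/well, attached 5 h at 37 °C/5% CO₂. Compounds in DMSO, 16 final concentrations from 6.41 pM to 92 μM (1:3 steps), with PK11195 at 0.75 μM final; final DMSO 0.46%. After 23 h, viability read by CellTiter-Fluor (ex 405/em 540 nm), then ONE-Glo luminescence (30 min, RT) in RLU.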
On the technique in general: A reporter such as luciferase makes a cellular process visible.

Series [2] concerns the target T1, Nuclear receptor subfamily 1 group I member 3. Description: Induction of constitutive - androstane receptor in human primary hepatocytes assessed as upregulation of CYP2B6 mRNA expression measured after 24 hrs by RT-PCR analysis. It counts as cell-based. An outline of the steps: (§1)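 Primary human hepatocytes (donors HL-#131 and #133), viability >90%, 0.75×10⁶ cells/well, Matrigel overlay 0.25 mg/mL. Dosed 36 h post-seeding at 0.1, 0.5 and 1 μM (vehicle 0.1% DMSO; rifampin 10 μM reference) for 24 h. RT-PCR fold over control = 2^ΔΔCt versus GAPDH; mean ± SD, three independent experiments.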

Series [3] shares this target. Description: Induction of constitutive androstane receptor in human primary hepatocytes assessed as upregulation of CYP3A4 mRNA expression measured after 24 hrs by RT-PCR analysis. The class given is cell-based. An outline of the steps:
as §1

Series [4] shares this target. Put plainly: Induction of adenoviral enhanced yellow fluorescent protein tagged constitutive androstane receptor translocation from cytoplasm to nucleus in human primary hepatocytes at 1 uM measured after 8 hrs by DAPI staining based fluorescent microscopic analysis. It counts as cell-based. An outline of the steps:
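Hepatocytes (60,000/well, collagen plates) infected overnight with Ad/EYFP-hCAR (3 μL/mL), then treated 8 h at 1 μM; controls 0.1% DMSO, phenobarbital 1 mM. Cells PFA-fixed and DAPI-stained; five images per well. Translocation % = cells with ≥50% nuclear overlap with EYFP-hCAR ÷ EYFP-positive cells; mean ± SD of five images.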

Series [5] can be described thus: Stability of compound. It counts as physicochemical.
The nature of series [6]: Aqueous solubility of compound measured after 6 hrs by reverse phase HPLC analysis. It counts as physicochemical. The following applies: water. An outline of the steps:
(§2)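 6 mg solid in 1 mL water or PBS (pH 7.4), shaken 6 h at 25 °C, centrifuged, and the supernatant filtered. Filtrate quantified by C18 reverse-phase HPLC: water-acetonitrile-triethylamine 30:70:0.01, 1 mL/min, UV 312 nm. Standard curve from solutions of known concentration.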

Series [7] can be described thus: Aqueous solubility of the compound in phosphate buffer at pH 7.4 measured after 6 hrs by reverse phase HPLC analysis. The class given is physicochemical. Particulars: pH 7.4, 6 h; call rule not given here. An outline of the steps: as §2
Series [8] is described as follows: Lipophilicity, logP of compound. It counts as physicochemical. The following applies: octanol/water.
The subject of series [9] is SUD4. Description: Potentiation of cyclophospamide/doxorubicin/vincristine/prednisone induced cytotoxicity against human SUDHL4 cells co-cultured with human primary hepatocytes assessed as reduction in cell viability after 24 hrs. It counts as functional, cell-based. An outline of the steps: (§3)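 Hepatocytes pretreated 24 h with 1 μM test agent or 0.1% DMSO. 0.5×10⁶ SU-DHL-4 cells then added in membrane inserts (Williams' E). Co-cultures exposed with or without CHOP (5, 100, 500 μM; time course at 100 μM), plus or minus 1 μM agent. Viability by trypan blue exclusion at 24 h or set times, as % of vehicle; three independent measurements.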

The subject of series [10] is SUD4. Description: Potentiation of cyclophospamide/doxorubicin/vincristine/prednisone induced cytotoxicity against human SUDHL4 cells co-cultured with human primary hepatocytes assessed as reduction in cell viability at 1 uM. The class given is functional, cell-based. The following applies: TDE = time-dependent effect. An outline of the steps: as §3
In series [11] the target is T1, Nuclear receptor subfamily 1 group I member 3. Description: Induction of constitutive - androstane receptor in human primary hepatocytes assessed as upregulation of CYP2B6 protein expression measured after 72 hrs by Western blot analysis. The class given is cell-based. An outline of the steps:
(§4)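 Hepatocytes from donors #131 and #133, dosed 36 h after seeding at 0.1, 0.5 and 1 μM (0.1% DMSO vehicle) for 72 h. Homogenate proteins run on 4–12% SDS-PAGE and immunoblotted: anti-CYP2B6 1:200, anti-CYP3A4 1:5000, β-actin 1:50,000 loading control. HRP secondaries, ECL detection.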
A general note: Immunoblotting shows a protein as a band on a membrane.

For series [12] the target is unchanged. Description: Induction of constitutive androstane receptor in human primary hepatocytes assessed as upregulation of CYP3A4 protein expression measured after 72 hrs by Western blot analysis. It counts as cell-based. An outline of the steps:
as §4

Series [13] has as its system SUD4. Description: Antiproliferative activity against human SUDHL4 cells co-cultured with human primary hepatocytes assessed as reduction in cell viability at 1 uM after 24 hrs. Particulars: sud4, 24 h. The class given is cell-based. An outline of the steps: as §3
For series [14], the target named is T1, Nuclear receptor subfamily 1 group I member 3. Description: Ratio of Emax to EC50 for human constitutive androstane receptor expressed in HepG2 cells co-expressing CYP2B6.

Each structure is given as a SMILES string. ≈ marks a conversion by molar mass, not a printed value.

For the compound `c1ccc2c(c1)CC(NCc1c(-c3ccc4ccccc4c3)nc3occn13)C2`, in series [1], the EC50 – broadly, the concentration at which the effect is half-maximal – was found to be 660 nM. Further, the Activity result was “Dose-dependent effect” in [2]; “Active” in series [3]; “Active” in [4]; “Dose-dependent effect” in series [9]; “Tde” in series [10]; “Dose-dependent effect” in series [11]. Besides, the Activity result in series [12] is reported as “Dose-dependent effect”; in series [13], “Non-Toxic”. Further, in [5], the Stability result is given as “Stable”. Also, the solubility (in general, the dissolved amount per volume that the medium holds) turned out to be 18 µg/mL (≈ 47.4 µM) in [6] and 17 µg/mL (≈ 44.8 µM) in [7]. Besides, the logP (in general, the decadic logarithm of the partition coefficient of the neutral form, usually between octanol and water) in series [8] is 4.62. In [14], the Ratio amounted to 7.4 µM⁻¹.
